Only some compounds are listed: those with a hit (about 2.5% of all), similar ones and a draw of the others.
UCH37 inh = inhibitors of human UCH37 deubiquitinase, primary screen, biochemical, Ub-AMC cleavage, fluorescence; purified proteasome/UCH37; inhibition, % (no concentration beside the values); 0.33% of 330,000 active; AID 588478, 2011;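 active = mean inhibition over replicate wells above about 20%, limit read from the data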;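 also: 0% = compound-free wells with enzyme and 100% = wells lacking proteasome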
Target sequence (Q9Y5K5 whole entry, looked up): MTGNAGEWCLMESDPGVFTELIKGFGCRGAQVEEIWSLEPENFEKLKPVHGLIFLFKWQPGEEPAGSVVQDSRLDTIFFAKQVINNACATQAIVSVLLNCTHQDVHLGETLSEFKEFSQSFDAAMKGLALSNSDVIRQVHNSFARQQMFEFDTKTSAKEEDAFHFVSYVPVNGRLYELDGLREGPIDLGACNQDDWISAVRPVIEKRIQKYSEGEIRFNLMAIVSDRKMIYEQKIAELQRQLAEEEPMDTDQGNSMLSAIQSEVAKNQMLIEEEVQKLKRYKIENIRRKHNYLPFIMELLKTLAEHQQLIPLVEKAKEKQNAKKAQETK
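assay system = human UCH37 enzyme supplied as purified proteasome complex | amount = proteasome at 0.15 nM in the dispensed enzyme solution | schedule = 30 min compound-proteasome preincubation then 25 min substrate reaction, room temperature | measured by = fluorescence, ex 355 nm, em 460 nm | benchmarks = no-proteasome wells (full inhibition) and compound-free wells (no inhibition)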
T cell modulator = modulators of CD8 T cell-vesicle binding, primary screen, mouse 2C CD8+ T cells, flow cytometry | 0.068% of 330,000 active | response (vesicle binding), % at 7 µM | AID 2052, 2009 | 2C CD8+ T cell-vesicle binding; active compounds read low;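 active = response, share of CD8 T cells binding vesicles, and their 90th percentile fluorescence all below set limits, cut at about 80% in these data, passing the limit was not always enough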;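 also: values below 100% mean blocked vesicle binding to the CD8+ T cells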
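System: murine 2C transgenic CD8+ T lymphocytes; also added: QL9-loaded Drosophila micro-vesicles; times: binding 1.5 h at 37 °C; measured by: flow cytometry, PE anti-B7-1 (FL2) versus Alexa647 anti-CD8 (FL8), PFA-fixed; control set: Peptide-free naked vesicles (low) and QL9 vesicles with 0.7% DMSO vehicle (high)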
MEKK2mut PB1 HTS = MEK5 binding signal on mutant MEKK2 PB1, primary screen, biochemical, multiplex bead flow cytometry, Alexa488-MEK5. Alexa488-MEK5 binding to MEKK2 mutant. percent response, % at 10 µM. 0.35% of 290,000 active. AID 1530, 2009; in the data active = percent response above about 24%, passing the limit was not always enough
Rce1 inh = yeast Rce1p protease inhibitors, primary screen, biochemical, fluorescence, cell-free homogeneous. 0.27% of 290,000 active. calls only. yeast membranes, quenched prenylated peptide cleavage fluorescence. CAAX prenyl protease 2 (Saccharomyces cerevisiae (strain ATCC 204508 / S288c)), Q03530;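 active = fall in fluorescence gain of 50% or more versus controls, with final raw signal at or below 3038400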;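 also: plate controls were neutral control wells for no effect and wells lacking membranes for full effect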
Target sequence (Q03530 whole entry, looked up): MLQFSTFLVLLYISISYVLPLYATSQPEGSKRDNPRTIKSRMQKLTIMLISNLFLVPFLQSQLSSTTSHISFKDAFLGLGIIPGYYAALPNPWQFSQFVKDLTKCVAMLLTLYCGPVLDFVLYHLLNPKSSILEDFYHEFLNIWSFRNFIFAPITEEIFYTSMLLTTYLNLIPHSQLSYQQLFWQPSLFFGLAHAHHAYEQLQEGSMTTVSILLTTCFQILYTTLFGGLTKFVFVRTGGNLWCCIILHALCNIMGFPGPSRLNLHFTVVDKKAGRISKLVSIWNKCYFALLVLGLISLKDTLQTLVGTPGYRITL
MEKK3 PB1 HTS = modulators of MEKK3-MEK5 PB1 binding, primary screen, biochemical, wildtype MEKK3, multiplex bead flow cytometry, Alexa488-MEK5 | bead-based flow cytometry, Alexa488-MEK5 binding to MEKK3; actives lie on both sides; 0 = blocked by unlabeled MEK5, 100 = vehicle | binding response (% of control), % at 10 µM | AID 1529, 2009 | 1.4% of 290,000 active | Mitogen-activated protein kinase kinase kinase 3 (Homo sapiens), Q99759;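 active = binding response more than 3 SD above or below the average of its plate-row segment, actives on both sides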;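 also: Alexa488 bead fluorescence after subtracting the streptavidin-only scavenger bead signal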
MEKK2wt PB1 HTS = modulators of MEK5 binding to wildtype MEKK2, primary screen, biochemical, multiplex bead flow cytometry, Alexa488-MEK5; Alexa488-MEK5 binding to MEKK2 WT; actives lie on both sides; binding response (% of control), % at 10 µM; 1.1% of 290,000 active; AID 1531, 2009; in the data active = binding response below about 67% or above about 130%
MEKK2wt confirm = modulators of MEK5 binding to wildtype MEKK2, confirmation, biochemical, single concentration, multiplex bead flow cytometry | binding response (% of control), % at 10 µM | shares compounds with MEKK3 PB1 HTS | 2.4% of 5,900 active | AID 1892, 2009 | Alexa488-MEK5 binding to MEKK2 WT; actives lie on both sides; in the data active = binding response below about 16% or above about 210%; inactive = in between
MEKK2mut confirm = mutant MEKK2 PB1-MEK5 binding signal retest – biochemical, single concentration, multiplex bead flow cytometry, confirmation; shares compounds with MEKK3 PB1 HTS; AID 1893, 2009; 2% of 5,900 active; Alexa488-MEK5 binding to MEKK2 mutant; percent response, % at 10 µM; in the data active = percent response mostly above about 71%, no sharp cut-off; inactive = mostly below about 38%;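 also: higher means compound restores mutant binding toward wildtype level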
MEKK3 confirm = MEKK3 wild-type PB1 binding to MEK5, inhibitors, confirmation, biochemical, bead multiplex flow cytometry, single concentration, wildtype | shares compounds with MEKK3 PB1 HTS | Alexa488-MEK5 binding to MEKK3; active compounds read low | binding response (% of control), % at 10 µM | 1.8% of 5,900 active | AID 1894, 2009;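 active = binding response below 72% of control, or above a set upper limit, though filed actives all read lower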;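 also: 100% = DMSO only wells and 0% = binding blocked by excess unlabeled MEK5; lower values mean stronger disruption of MEK5 binding to MEKK3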
Active calls of the source: *; i = inactive; . = not tested or not shown; [ ] = remark or other dose.

SMILES	UCH37 inh	T cell modulator	MEKK2mut PB1 HTS	Rce1 inh	MEKK3 PB1 HTS	MEKK2wt PB1 HTS	MEKK2wt confirm	MEKK2mut confirm	MEKK3 confirm
Nc1nonc1-n1nnc(C(=O)NN=Cc2ccccc2Cl)c1-c1ccccc1	2	.	.	.	.	.	.	.	.
N=c1n(Cc2ccccc2)c2ccccc2n1Cc1ccccc1	6	296	-2	i	95	106	.	.	.
CCCn1c(-c2cccc([N+](=O)[O-])c2)nc2c1c(=O)[nH]c(=O)n2Cc1ccccc1	1	466	-2	i	70*[inhibitor]	97	105	12	109
C#CCOCCOCCOCCNc1nc(N2CCOCC2)nc(N2CCN(C(=O)[C@H](Cc3cc4ccccc4[nH]3)n3cc([C@@H](N)CC(C)C)nn3)CC2)n1	4	.	25	i	107	136	.	.	.
COC(=O)c1ccc(N2Cc3ccccc3C2=NC(=O)Nc2ccccc2)cc1	-13	.	.	.	.	.	.	.	.
CC1=CC(=NNc2ccccc2[N+](=O)[O-])CC(C)(C)C1	3	.	.	.	.	.	.	.	.
Cc1cccc(Nc2nnc(-c3ccc(N4CCOCC4)c([N+](=O)[O-])c3)c3ccccc23)c1	7	255	0	.	131*	100	88	-10	97
CN(C)CCCN1c2ccccc2Sc2ccc(Cl)cc21	4	209	13	i	102	153*	149	27	107
CNC[C@H](CC1CCCCC1)NC[C@H](CO)NCCc1cccc(C(F)(F)F)c1	.	911	6	i	104	152*	156	39	109
CN1CCN(S(=O)(=O)c2ccc(NC(=O)c3ccc(Br)s3)cc2)CC1	1	.	13	i	114	138*	118	15	109
O=C(c1nn(-c2ccccc2)c(=O)c2ccccc12)N1CCN(c2ncccn2)CC1	2	174	-5	i	103	94	.	.	.
CCCn1c(SCC(=O)Nc2nccs2)nnc1-c1cccnc1	3	446	-6	i	93	97	.	.	.
CCN(CCCNC(=O)c1cc2c(-c3cccc(OC)c3)nn(C)c2s1)Cc1ccccc1	-73	185	31*	i	108	149*	166	50	107
CC(=NN=Cc1ccc(N(C)C)cc1)c1ccccc1	5	.	.	.	.	.	.	.	.
O=C(CSc1nnc(-c2ccncc2)n1-c1ccc(Cl)cc1)NCc1cccs1	2	324	9	i	124*	120	102	-3	102
COc1ccccc1NS(=O)(=O)c1cc(NC(=O)c2cc3ccccc3oc2=O)ccc1C	2	271	0	i	157*	105	96	-11	98
CCN(CC)c1ccc2cc(-c3nc(-c4ccc(OC)cc4)cs3)c(=O)oc2c1	2	i	289*	.	183*	232*	52	-44	60*
CC1(C)CC(NC(=S)Nc2ccc(S(N)(=O)=O)cc2)CC(C)(C)N1	5	166	1	i	134*	121	110	6	101
O=C(Nc1ccc2c(c1)nc1n2CCN(C2CCCCC2)C1)c1ccco1	-1	.	-10	.	77	86	.	.	.
CCCC[C@@H](CNC)NC[C@H](Cc1ccc(O)cc1)NCCc1ccc(OCC)cc1	-1	559	5	i	103	153*	142	26	102
CC(C)(c1ccccc1)c1ccc(OCCCN2CCNCC2)cc1	6	543	15	i	113	150*	125	10	105
CN(C)CCCSc1nc(-c2ccccc2)nc2c1CCC2	6	268	2	i	122	115	.	.	.
O=C(CN1CCOCC1)Nc1ccccc1Sc1ccccc1	1	235	-4	i	91	94	.	.	.
Cc1ccc(-c2nn(-c3ccccc3)cc2C=NNS(=O)(=O)c2ccccc2)cc1	3	.	.	.	.	.	.	.	.
CC(CC(=O)Nc1cc(Cl)ccc1C)=NNC(=O)C(=O)N1CCCC1	3	.	.	.	.	.	.	.	.
SMILES	UCH37 inh	T cell modulator	MEKK2mut PB1 HTS	Rce1 inh	MEKK3 PB1 HTS	MEKK2wt PB1 HTS	MEKK2wt confirm	MEKK2mut confirm	MEKK3 confirm
CCC(C)NC(=O)CON=Cc1ccc(C(=O)OC)cc1 (stereo not drawn)	4	.	.	.	.	.	.	.	.
O=C(NC(=S)Nc1ccc(N2CCOCC2)cc1)c1cccc(Cl)c1Cl	3	316	-4	i	103	101	.	.	.
CCOC(=O)CSc1ncnc2c1sc1nc(N3CCOCC3)c3c(c12)CCCC3	-23	343	-12	i	82*[inhibitor]	93	98	-1	104
COc1ccc(C)cc1NC(=O)CNC(c1ccccc1)c1ccc(C)cc1 (stereo not drawn)	4	201	-1	i	101	100	.	.	.
Cc1ccc(-n2c(O)c(C=NCc3ccccn3)c3ccccc3c2=O)cc1	1	250	0	i	129*	106	92	-9	94
COCCn1c(SCc2ccc(OC)c(F)c2)nc2ccccc2c1=O	3	419	7	i	156*	134	101	2	103
Cc1cc(C)n(-c2nc(SCCN(C)C)c3c4c(sc3n2)CCCC4)n1	-23	255	49*	i	124*	211*	152	28	98
COc1ccc(OCCOc2ccc(C)nc2[N+](=O)[O-])cc1	5	155	4	i	106	104	.	.	.
CCOc1ccc(NC(=O)CC2C(=O)N(c3ccccc3)C(=S)N2Cc2ccccn2)cc1 (stereo not drawn)	6	357	-18	i	1.0*[inhibitor]	1.0*[inhibitor]	107	3	101
Cc1ccc(C(=O)c2c3ccc(C(F)(F)F)cc3[n+]([O-])n2CCC(N)=O)cc1	3	394	-4	i	102	98	.	.	.
O=C(NN=Cc1ccc[nH]1)c1ccccc1O	9	.	.	.	.	.	.	.	.
CN(N=Cc1c[nH]c2ccccc12)c1cnn(-c2ccc(F)c(Cl)c2)c(=O)c1Cl	6	.	.	.	.	.	.	.	.

Bioassay records deposited in PubChem BioAssay by several laboratories.
